ChEMBL document CHEMBL1799966, “Synthesis and anticancer activity of oxindole derived imidazo[1,5-a]pyrazines” (Eur J Med Chem, 2011)
The source made the active and inactive calls. No cut-off for these calls is given here.

Experiments:
[1] = system: PC-3; assay: Cytotoxicity against human PC3 cells; assay type: functional
Procedure, shortened: (§1)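 NCI 60-cell panel second-stage testing by NCI standard procedures. Compound was dissolved in DMSO and tested at five 10-fold dilutions: 10^-4, 10^-5, 10^-6, 10^-7 and 10^-8 M.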

[2] = system: 786-0; assay: Cytotoxicity against human 786-0 cells; assay type: functional; procedure, shortened: as §1
[3] = system: A549; assay: Induction of apoptosis in human A549 cells assessed as nuclear fragmentation at 6.5 uM after 24 to 48 hrs by Hoechst 33342 staining; assay type: functional, cell-based
Procedure, shortened: (§2)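 A549 cells were grown 24 h on coverslips at 10,000 cells, then exposed to 6.5 µM for 24 h and 48 h, with 0.001% DMSO vehicle controls. Hoechst 33342 (0.5 µg/mL) with 4% paraformaldehyde was applied for 30 min at 37 °C. Random fields were examined by fluorescence microscopy, scoring relative fluorescence and nuclear fragmentation.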

[4] = system: A549; assay: Induction of cell cycle arrest in human A549 cells assessed as accumulation at G2/M phase at 6.5 uM after 48 hrs by propidium iodide staining-based FACS analysis (reference value: 20.92 %); assay type: functional
Procedure, shortened: (§3)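 A549 cells (1 × 10^6) in six-well plates received 6.5 µM (final) for 24 h or 48 h. Floating and adherent cells were fixed in 70% ethanol, washed in PBS, then stained for 20 min with 50 µg/mL propidium iodide in hypotonic citrate/Triton X-100 buffer with DNase-free RNase A. Cells were analysed by FACS.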

[5] = system: NCI-H460; assay: Cytotoxicity against human NCI-H460 cells; assay type: functional; procedure, shortened: as §1
[6] = system: NCI/ADR-RES; assay: Cytotoxicity against human NCI/ADR-RES cells; assay type: functional; procedure, shortened: as §1
[7] = system: SR; assay: Cytotoxicity against human SR cells; assay type: functional
Procedure, shortened: (§4)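 NCI 60-cell-line panel protocol. Primary screen used a single 10^-5 M concentration with 48 h incubation, and percent growth was read against untreated cells by sulforhodamine B protein staining. The five-dose follow-up used a DMSO solution at five 10-fold dilutions from 10^-4 to 10^-8 M.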

[8] = system: UO-31; assay: Cytotoxicity against human UO31 cells; assay type: functional; procedure, shortened: as §4
[9] = system: OVCAR-5; assay: Cytotoxicity against human OVCAR5 cells; assay type: functional; procedure, shortened: as §1
[10] = system: SK-MEL-5; assay: Cytotoxicity against human SK-MEL-5 cells; assay type: functional; procedure, shortened: as §4
[11] = system: K562; assay: Cytotoxicity against human K562 cells; assay type: functional; procedure, shortened: as §1
[12] = system: SF-295; assay: Cytotoxicity against human SF295 cells; assay type: functional; procedure, shortened: as §1
[13] = system: T47D; assay: Cytotoxicity against human T47D cells; assay type: functional; procedure, shortened: as §4
[14] = system: A549; assay: Cytotoxicity against human A549 cells; assay type: functional
[15] = system: SF-268; assay: Cytotoxicity against human SF268 cells; assay type: functional; procedure, shortened: as §1
[16] = system: A549; assay: Induction of apoptosis in human A549 cells assessed as late apoptotic cells at 6.5 uM after 48 hrs using Annexin V-FITC and PI staining by flow cytometry (reference value: 85.7 %); assay type: functional
[17] = system: UACC-62; assay: Cytotoxicity against human UACC62 cells; assay type: functional; procedure, shortened: as §4
[18] = system: A549; assay: Induction of cell cycle arrest in human A549 cells assessed as accumulation at sub G1 phase at 6.5 uM after 24 hrs by propidium iodide staining-based FACS analysis (reference value: 1.02 %); assay type: functional; procedure, shortened: as §3
[19] = system: OVCAR-4; assay: Cytotoxicity against human OVCAR4 cells; assay type: functional; procedure, shortened: as §1
[20] = system: A549; assay: Induction of apoptosis in human A549 cells assessed as apoptotic cells at 6.5 uM after 24 hrs using Annexin V-FITC and PI staining by flow cytometry (reference value: 2.6 %); assay type: functional
[21] = system: A549; assay: Induction of apoptosis in human A549 cells assessed as viable cells at 6.5 uM after 24 hrs using Annexin V-FITC and PI staining by flow cytometry (reference value: 11.1 %); assay type: functional; settings: A549, 24 h, read-out: Activity
[22] = system: NCI-H226; assay: Cytotoxicity against human NCI-H226 cells; assay type: functional; procedure, shortened: as §1
[23] = system: A549; assay: Induction of apoptosis in human A549 cells assessed as intraneucleosomal DNA fragmentation at 6.5 uM after 24 to 48 hrs by agarose gel electrophoresis technique; assay type: functional, cell-based
Procedure, shortened: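 After 24 h and 48 h at 6.5 µM, A549 cells were pelleted, washed in PBS and lysed. The supernatant was treated with SDS and RNase A for 2 h at 56 °C, then proteinase K. DNA was precipitated with ammonium acetate and ice-cold ethanol at −80 °C for 1 h, washed in 80% ethanol, dissolved in TE, and run on 2% agarose gel.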

[24] = system: SK-MEL-2; assay: Cytotoxicity against human SK-MEL-2 cells; assay type: functional; procedure, shortened: as §1
[25] = system: OVCAR-8; assay: Cytotoxicity against human OVCAR8 cells; assay type: functional; procedure, shortened: as §1
[26] = system: A549; assay: Induction of cell cycle arrest in human A549 cells assessed as accumulation at sub G1 phase at 6.5 uM after 48 hrs by propidium iodide staining-based FACS analysis (reference value: 1.02 %); assay type: functional; procedure, shortened: as §3
[27] = system: M14; assay: Cytotoxicity against human M14 cells; assay type: functional; procedure, shortened: as §1
[28] = system: MDA-MB-468; assay: Cytotoxicity against human MDA-MB-468 cells; assay type: functional; procedure, shortened: as §1
[29] = system: Malme-3M; assay: Cytotoxicity against human MALME-3M cells; assay type: functional; procedure, shortened: as §1
[30] = system: SK-OV-3; assay: Cytotoxicity against human SKOV3 cells; assay type: functional; procedure, shortened: as §4
[31] = system: MCF7; assay: Cytotoxicity against human MCF7 cells; assay type: functional; procedure, shortened: as §1
[32] = system: NCI-H322M; assay: Cytotoxicity against human NCI-H322M cells; assay type: functional; procedure, shortened: as §1
[33] = system: HCT-116; assay: Cytotoxicity against human HCT116 cells; assay type: functional; procedure, shortened: as §1
[34] = system: SN12C; assay: Cytotoxicity against human SN12C cells; assay type: functional; procedure, shortened: as §4
[35] = system: A549; assay: Induction of apoptosis in human A549 cells assessed as apoptotic bodies formation at 6.5 uM after 24 to 48 hrs by Hoechst 33342 staining; assay type: functional, cell-based; procedure, shortened: as §2
[36] = system: HOP-62; assay: Cytotoxicity against human HOP62 cells; assay type: functional; procedure, shortened: as §1
[37] = system: A549; assay: Induction of apoptosis in human A549 cells assessed as pre-necrotic cells at 6.5 uM after 24 hrs using Annexin V-FITC and PI staining by flow cytometry (reference value: 0.5 %); assay type: functional
[38] = system: SF-539; assay: Cytotoxicity against human SF539 cells; assay type: functional; procedure, shortened: as §1
[39] = system: SW-620; assay: Cytotoxicity against human SW620 cells; assay type: functional; procedure, shortened: as §4
[40] = system: HT-29; assay: Cytotoxicity against human HT-29 cells; assay type: functional; procedure, shortened: as §1
[41] = system: RXF 393; assay: Cytotoxicity against human RXF393 cells; assay type: functional; procedure, shortened: as §1
[42] = system: A549; assay: Induction of apoptosis in human A549 cells assessed as apoptotic cells at 6.5 uM after 48 hrs using Annexin V-FITC and PI staining by flow cytometry (reference value: 2.6 %); assay type: functional
[43] = system: A549; assay: Induction of cell cycle arrest in human A549 cells assessed as accumulation at G0/G1 phase at 6.5 uM after 24 hrs by propidium iodide staining-based FACS analysis (reference value: 56.26 %); assay type: functional; procedure, shortened: as §3
[44] = system: U-251; assay: Cytotoxicity against human U251 cells; assay type: functional; procedure, shortened: as §4
[45] = system: A549; assay: Induction of apoptosis in human A549 cells assessed as late apoptotic cells at 6.5 uM after 24 hrs using Annexin V-FITC and PI staining by flow cytometry (reference value: 85.7 %); assay type: functional
[46] = system: MDA-MB-435; assay: Cytotoxicity against human MDA-MB-435 cells; assay type: functional; procedure, shortened: as §1

## O=C1Nc2ccccc2/C1=C\c1nc(-c2ccccc2F)n2ccccc12
[1]
  GI50: 6.81 µM
[2]
  GI50: 3.44 µM
[3]
  Activity: Active
[4]
  Activity: 10.12%
[5]
  GI50: 2.17 µM
[6]
  GI50: 3.36 µM
[7]
  GI50: 11 µM
[8]
  GI50: 2.12 µM
[9]
  GI50: 1.8 µM
[10]
  GI50: 2.8 µM
[11]
  GI50: 6.35 µM
[12]
  GI50: 3.65 µM
[13]
  GI50: 2.36 µM
[14]
  GI50: 3.46 µM
[15]
  GI50: 4.65 µM
[16]
  Activity: 3.4%
[17]
  GI50: 6.32 µM
[18]
  Activity: 1.19%
[19]
  GI50: 1.81 µM
[20]
  Activity: 61.5%
[21]
  viability at 6.5 µM: 31.2%
[22]
  GI50: 4.78 µM
[23]
  Activity: Active
[24]
  GI50: 6.81 µM
[25]
  GI50: 2.49 µM
[26]
  Activity: 6.56%
[27]
  GI50: 5.65 µM
[28]
  GI50: 1.54 µM
[29]
  GI50: 3.07 µM
[30]
  GI50: 3.46 µM
[31]
  GI50: 2.1 µM
[32]
  GI50: 4.16 µM
[33]
  GI50: 1.97 µM
[34]
  GI50: 4.32 µM
[35]
  Activity: Active
[36]
  GI50: 2.37 µM
[37]
  Activity: 0.1%
[38]
  GI50: 3.1 µM
[39]
  GI50: 3.97 µM
[40]
  GI50: 3.5 µM
[41]
  GI50: 3.41 µM
[42]
  Activity: 87.4%
[43]
  Activity: 66.2%
[44]
  GI50: 2.57 µM
[45]
  Activity: 7.2%
[46]
  GI50: 3.95 µM
